ChEMBL document CHEMBL1142013, “Tryptamine and homotryptamine-based sulfonamides as potent and selective inhibitors of 15-lipoxygenase” (Bioorg Med Chem Lett, 2005)

Experiments:
[1] = target: T1, Polyunsaturated fatty acid lipoxygenase ALOX15 (Oryctolagus cuniculus, UniProt P12530); test: Inhibitory concentration against rabbit reticulocyte 15-lipoxygenase with substrate arachidonic acid
T1 sequence (P12530 whole entry): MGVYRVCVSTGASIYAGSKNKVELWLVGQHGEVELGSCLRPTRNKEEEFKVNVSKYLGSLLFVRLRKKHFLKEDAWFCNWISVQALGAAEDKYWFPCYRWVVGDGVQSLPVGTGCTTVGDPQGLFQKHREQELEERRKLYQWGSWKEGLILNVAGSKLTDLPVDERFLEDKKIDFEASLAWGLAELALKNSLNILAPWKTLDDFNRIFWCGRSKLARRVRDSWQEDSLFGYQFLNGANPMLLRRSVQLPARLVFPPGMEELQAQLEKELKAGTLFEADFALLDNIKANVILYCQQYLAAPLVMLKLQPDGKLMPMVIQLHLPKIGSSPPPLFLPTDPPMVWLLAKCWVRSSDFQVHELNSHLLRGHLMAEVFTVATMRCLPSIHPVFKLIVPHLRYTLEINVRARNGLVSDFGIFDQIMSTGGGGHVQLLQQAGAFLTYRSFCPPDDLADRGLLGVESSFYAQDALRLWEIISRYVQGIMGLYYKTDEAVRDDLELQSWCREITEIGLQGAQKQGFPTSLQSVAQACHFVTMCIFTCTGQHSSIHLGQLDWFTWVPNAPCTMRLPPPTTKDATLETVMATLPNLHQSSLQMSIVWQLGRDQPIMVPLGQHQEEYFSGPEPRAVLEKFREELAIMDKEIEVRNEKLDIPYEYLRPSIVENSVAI
In short: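 Purified rabbit reticulocyte 15-LO, isolated from phenylhydrazine-treated rabbits, with arachidonic acid as the substrate. IC50 comes from a colorimetric read-out in which the 15-HPETE product oxidizes Fe²⁺ under mildly acidic conditions. Many values were also verified by the spectrophotometric diene-formation rate (A₂₃₄).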

[2] = target: T1, Polyunsaturated fatty acid lipoxygenase ALOX15; test: Inhibitory concentration against isolated rabbit reticulocyte 15-lipoxygenase measured in the presence of linoleic acid
In short: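 15-LO was purified from reticulocytes of phenylhydrazine-treated rabbits. Linoleic acid was the substrate. In a colorimetric assay, the 13-HPODE product oxidizes Fe²⁺ under mildly acidic conditions, and IC50 is derived from this. Many values were also checked spectrophotometrically by the rate of diene formation (A₂₃₄).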

| SMILES | IC50 [1] [µM] | IC50 [2] [µM] |
| --- | --- | --- |
| O=S(=O)(NCCc1c(-c2cc3ccccc3o2)[nH]c2ccccc12)c1ccc(Br)cc1 | 0.161 | 0.03 |
| CCCCCc1ccc(S(=O)(=O)NCCc2c(-c3cnc4ccccc4c3)[nH]c3ccccc23)cc1 | 0.05 | 0.013 |
| CCCCCc1ccc(S(=O)(=O)NCCc2c(-c3ccc(C(F)(F)F)cc3)[nH]c3ccccc23)cc1 | 0.132 | 0.011 |
| CCCCCc1ccc(S(=O)(=O)NCCc2c[nH]c3ccc(C)cc23)cc1 | 3.9 |  |
| O=C(NC1CCCCC1)c1ccc(S(=O)(=O)NCCc2c(-c3cc4ccccc4o3)[nH]c3ccccc23)cc1 | 0.034 | 0.012 |
| CCCCCc1ccc(S(=O)(=O)NCCc2c[nH]c3cc(F)ccc23)cc1 | 2.9 |  |
| CCCCNC(=O)c1ccc(S(=O)(=O)NCCc2c(-c3cc4ccccc4o3)[nH]c3ccccc23)cc1 | 0.112 | 0.042 |
| COc1ccc(-c2ccc(S(=O)(=O)NCCc3c[nH]c4ccccc34)cc2)cc1 | 1.09 | 1.5 |
| COc1ccc(-c2[nH]c3ccccc3c2CCNS(=O)(=O)c2ccc(-c3ccccc3)cc2)cc1 | 0.247 | 0.027 |
| CCCCCc1ccc(S(=O)(=O)NCCc2c(-c3ccc(OCC)cc3)[nH]c3ccccc23)cc1 | 0.039 | 0.011 |
| CCCCCc1ccc(S(=O)(=O)NCCc2c[nH]c3ccc(F)cc23)cc1 | 6.3 |  |
| Cc1ccc(-c2ccc(S(=O)(=O)NCCc3c[nH]c4ccccc34)cc2)cc1 | 0.47 |  |
| CN(C)CCN(C)C(=O)c1ccc(S(=O)(=O)NCCc2c(-c3cc4ccccc4o3)[nH]c3ccccc23)cc1 | 0.382 | 0.076 |
| CCCCCc1ccc(S(=O)(=O)NCCc2c[nH]c3ccc(-c4ccc[nH]4)cc23)cc1 |  | 0.78 |
| CCCCCc1ccc(S(=O)(=O)N(C)CCc2c[nH]c3ccccc23)cc1 |  | > 10 |
| CCCCCc1ccc(S(=O)(=O)NCCc2c(-c3cc4ccccc4o3)n(C)c3ccccc23)cc1 | 1.42 | 0.143 |

| SMILES | IC50 [1] [µM] | IC50 [2] [µM] |
| --- | --- | --- |
| CCCCCc1ccc(S(=O)(=O)NC(C)Cc2c[nH]c3ccccc23)cc1 (stereo unspecified) |  | 1.6 |
| CCCCCc1ccc(S(=O)(=O)NCCc2c[nH]c3c(C)cccc23)cc1 | 3.3 |  |
| CN(C)c1cccc2c(S(=O)(=O)NCCc3c[nH]c4ccccc34)cccc12 |  | 3.73 |
| CCCCCc1ccc(S(=O)(=O)N2CCC(c3c[nH]c4ccccc34)C2)cc1 (stereo unspecified) |  | > 10 |
| O=C(Nc1ccccc1)c1ccc(S(=O)(=O)NCCc2c(-c3cc4ccccc4o3)[nH]c3ccccc23)cc1 | 0.051 | 0.015 |
| CCCCCc1ccc(S(=O)(=O)NCCc2c(-c3cc(OC)ccc3OC)[nH]c3ccccc23)cc1 | 0.132 | 0.028 |
| COc1ccc(NC(=O)c2ccc(S(=O)(=O)NCCc3c(-c4cc5ccccc5o4)[nH]c4ccccc34)cc2)cc1 | 0.026 | 0.011 |
| CCCCCc1ccc(S(=O)(=O)NCCc2c(-c3cccc(C)c3)[nH]c3ccccc23)cc1 | 0.058 | 0.025 |
| CCCCCc1ccc(S(=O)(=O)NCCc2c[nH]c3cc(C(=O)OC)ccc23)cc1 | 0.472 | 0.236 |
| CCCCCc1ccc(S(=O)(=O)NCCc2c(-c3ccc4oc5ccccc5c4c3)[nH]c3ccccc23)cc1 | 0.071 | 0.01 |
| CN(CCO)C(=O)c1ccc(S(=O)(=O)NCCc2c(-c3cc4ccccc4o3)[nH]c3ccccc23)cc1 | 4.05 | 0.44 |
| O=S(=O)(NCCCc1c(-c2cc3ccccc3o2)[nH]c2ccccc12)c1ccc(-c2ccccc2)cc1 | 0.017 | 0.008 |
| COc1ccc(-c2[nH]c3ccccc3c2CCNS(=O)(=O)c2ccc(C(=O)O)cc2)cc1 |  | > 10 |
| O=S(=O)(NCCc1c(-c2cc3ccccc3o2)[nH]c2ccccc12)c1ccc(-c2ccncc2)cc1 | 0.179 | 0.047 |
| CCCCc1ccc(S(=O)(=O)NCCc2c(-c3ccc(OC)cc3)[nH]c3ccccc23)cc1 |  | 0.11 |
| CC1=C(CC/C(C)=C/CC/C(C)=C/Cc2cc(O)ccc2O)C(C)(C)CCC1 [JASPAQUINOL] |  | 0.3 |
